According to ChEMBL document CHEMBL3414543, “Novel series of benzoquinones with high potency against 5-lipoxygenase in human polymorphonuclear leukocytes” (Eur J Med Chem, 2015):

Key:
[1] = target: T1, Polyunsaturated fatty acid 5-lipoxygenase (Homo sapiens, UniProt P09917); assay: Inhibition of 5-LOX in A23187-stimulated human blood PMNL assessed as reduction in lipoxygenase products formation in presence of arachidonic acid pre-incubated for 15 mins followed by stimulation with A23187 for 10 mins by RP-HPLC based cell based assay
T1 sequence (P09917 whole entry): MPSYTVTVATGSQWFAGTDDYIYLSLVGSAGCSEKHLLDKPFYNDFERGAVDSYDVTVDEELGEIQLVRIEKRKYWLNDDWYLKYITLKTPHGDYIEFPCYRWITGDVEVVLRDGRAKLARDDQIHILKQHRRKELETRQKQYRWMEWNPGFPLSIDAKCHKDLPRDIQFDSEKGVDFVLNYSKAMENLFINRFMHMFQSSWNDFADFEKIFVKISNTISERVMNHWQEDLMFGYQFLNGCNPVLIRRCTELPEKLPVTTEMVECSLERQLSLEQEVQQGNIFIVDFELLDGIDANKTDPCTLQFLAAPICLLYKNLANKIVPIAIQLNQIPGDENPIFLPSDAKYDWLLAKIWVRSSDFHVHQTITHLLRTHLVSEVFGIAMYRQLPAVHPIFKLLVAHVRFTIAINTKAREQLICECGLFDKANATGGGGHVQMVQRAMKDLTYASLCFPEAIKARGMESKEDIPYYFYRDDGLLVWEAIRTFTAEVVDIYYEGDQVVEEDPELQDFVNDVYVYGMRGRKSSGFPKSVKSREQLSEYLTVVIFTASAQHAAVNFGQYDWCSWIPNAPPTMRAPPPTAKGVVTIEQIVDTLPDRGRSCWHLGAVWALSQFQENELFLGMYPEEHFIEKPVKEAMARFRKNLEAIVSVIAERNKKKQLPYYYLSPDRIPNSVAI
How it was run: (§1)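 Human PMNL (5 × 10⁶ in 1 ml PBS pH 7.4, 1 mg/ml glucose, 1 mM CaCl₂), preincubated 15 min at 37 °C with compound or 0.1% DMSO, then stimulated 10 min at 37 °C with A23187, with or without AA. 5-LO products measured. Values are mean ± S.E. of 3–4 independent experiments. IC₅₀ read graphically from 4–5 concentrations.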

[2] = target: T2, Polyunsaturated fatty acid lipoxygenase ALOX15 (Homo sapiens) (UniProt P16050); assay: Inhibition of 15-LOX-1 in human blood PMNL assessed as remaining activity by measuring 15-HETE synthesis at 10 uM
T2 sequence (whole entry): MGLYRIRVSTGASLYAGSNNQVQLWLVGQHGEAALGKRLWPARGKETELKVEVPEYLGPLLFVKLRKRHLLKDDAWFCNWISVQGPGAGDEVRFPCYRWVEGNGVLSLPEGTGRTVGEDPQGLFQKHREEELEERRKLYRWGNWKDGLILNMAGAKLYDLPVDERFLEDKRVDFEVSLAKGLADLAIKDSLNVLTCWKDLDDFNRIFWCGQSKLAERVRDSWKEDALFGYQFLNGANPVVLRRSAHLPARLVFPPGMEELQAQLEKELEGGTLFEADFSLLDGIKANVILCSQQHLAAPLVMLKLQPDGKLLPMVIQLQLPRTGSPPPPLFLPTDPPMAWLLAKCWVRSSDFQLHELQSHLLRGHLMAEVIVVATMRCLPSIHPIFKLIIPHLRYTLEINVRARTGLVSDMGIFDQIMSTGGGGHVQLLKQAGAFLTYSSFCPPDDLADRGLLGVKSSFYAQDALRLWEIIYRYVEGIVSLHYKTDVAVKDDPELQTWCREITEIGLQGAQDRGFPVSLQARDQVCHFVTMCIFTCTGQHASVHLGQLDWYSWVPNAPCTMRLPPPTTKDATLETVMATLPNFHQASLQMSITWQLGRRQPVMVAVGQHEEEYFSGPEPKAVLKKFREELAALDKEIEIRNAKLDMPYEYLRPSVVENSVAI
How it was run: (§2)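 PMNL isolated from heparinized blood of fasted healthy donors by dextran sedimentation and Nycoprep centrifugation, with hypotonic lysis of erythrocytes. Cells at 5 × 10⁶ in 1 ml PBS pH 7.4 with 1 mg/ml glucose and 1 mM CaCl₂, preincubated 15 min at 37 °C with compound or 0.1% DMSO vehicle, then stimulated 10 min at 37 °C. 12-HETE or 15-HETE formation measured.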

[3] = target: T1, Polyunsaturated fatty acid 5-lipoxygenase; assay: Inhibition of human recombinant 5-LOX expressed in Escherichia coli BL21 incubated for 10 mins in presence of arachidonic acid by RP-HPLC based cell-free assay
How it was run: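 Recombinant human 5-LO, semi-purified from a 40,000 × g lysate supernatant on ATP-agarose, diluted in ice-cold PBS with 1 mM EDTA and 1 mM ATP. Preincubated 10 min at 4 °C with compound or 0.1% DMSO, warmed 30 s at 37 °C, then started with 2 mM CaCl₂ plus 20 µM AA. Reaction 10 min at 37 °C, stopped with cold methanol, products by RP-HPLC. IC₅₀ from 4–5 concentrations.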

Homo sapiens [4] = species on record: Homo sapiens; assay: Selectivity index, ratio of inhibition for 12-LOX in human blood PMNL to IC50 for 5-LOX in human blood PMNL
[5] = target: T1, Polyunsaturated fatty acid 5-lipoxygenase; assay: Inhibition of 5-LOX in A23187-stimulated human blood PMNL assessed as reduction in lipoxygenase products formation pre-incubated for 15 mins followed by stimulation with A23187 for 10 mins by RP-HPLC based cell based assay; how it was run: as §1
Homo sapiens [6] = species on record: Homo sapiens; assay: Selectivity index, ratio of inhibition for […] in human blood PMNL to IC50 for 5-LOX in human blood PMNL
[7] = target: T3, Polyunsaturated fatty acid lipoxygenase ALOX12 (Homo sapiens) (UniProt P18054); assay: Inhibition of 12-LOX in human blood PMNL assessed as remaining activity by measuring 12-HETE synthesis at 10 uM; how it was run: as §2
T3 sequence (whole entry): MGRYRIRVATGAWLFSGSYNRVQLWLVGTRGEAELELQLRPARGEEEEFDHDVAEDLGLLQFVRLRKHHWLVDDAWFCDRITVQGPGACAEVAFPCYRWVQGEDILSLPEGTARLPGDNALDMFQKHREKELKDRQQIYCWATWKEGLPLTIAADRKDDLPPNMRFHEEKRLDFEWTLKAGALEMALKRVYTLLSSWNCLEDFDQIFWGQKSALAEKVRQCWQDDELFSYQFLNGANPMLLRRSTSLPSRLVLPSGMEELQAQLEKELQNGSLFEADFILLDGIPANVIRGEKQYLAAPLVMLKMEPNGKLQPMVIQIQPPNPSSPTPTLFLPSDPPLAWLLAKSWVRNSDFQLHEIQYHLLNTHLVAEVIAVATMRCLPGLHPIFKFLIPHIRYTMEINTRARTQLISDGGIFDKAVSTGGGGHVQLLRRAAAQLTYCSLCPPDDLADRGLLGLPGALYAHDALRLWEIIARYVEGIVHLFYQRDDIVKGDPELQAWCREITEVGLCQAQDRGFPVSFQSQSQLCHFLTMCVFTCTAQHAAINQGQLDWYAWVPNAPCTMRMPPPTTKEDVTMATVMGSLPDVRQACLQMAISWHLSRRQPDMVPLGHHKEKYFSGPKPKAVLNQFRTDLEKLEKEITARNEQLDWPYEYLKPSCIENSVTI

[8] = target: T1, Polyunsaturated fatty acid 5-lipoxygenase; assay: Inhibition of human 5-LOX by cell free assay
[9] = target: T1, Polyunsaturated fatty acid 5-lipoxygenase; assay: Inhibition of human 5-LOX by intact cell based assay
[10] = target: T4, Polyunsaturated fatty acid 5-lipoxygenase (Homo sapiens) (UniProt P09917); assay: Potency index, ratio of IC50 for human 5-LOX by intact cell based assay to IC50 for human 5-LOX by cell free assay
T4 sequence (whole entry): T1 sequence (P09917 whole entry)

| Structure (SMILES) | IC50 [1] [nM] | Activity [2] [%] | IC50 [3] [nM] | Selectivity Index (Homo sapiens [4]) | IC50 [5] [nM] | Selectivity Index (Homo sapiens [6]) | Activity [7] [%] | IC50 [8] [nM] | IC50 [9] [nM] | Ratio IC50 [10] |
| --- | --- | --- | --- | --- | --- | --- | --- | --- | --- | --- |
| CCCCCCCCCCCCC1=C(OC)C(OC)=CC(=O)C1=O | 150 | 133 | 130 | > 66 | 29 | > 66 | 135 |  |  |  |
| CCCCCCCCCCCC1=C(O)C(=O)C=C(O)C1=O [EMBELIN] | 3500 | 91.5 | 60 |  | 1700 |  | 74.9 | 60 | 800 | 13 |
| CCCCCCCCCCCC1=C(OC)C(OC)=CC(=O)C1=O | 100 | 105 | 90 | > 66 | 60 | > 66 | 236 |  |  |  |
| CCCCCCCCCCCCCC1=C(OC)C(OC)=CC(=O)C1=O | 50 | 137 | 80 | > 66 | 120 | > 66 | 78.5 |  |  |  |
